We go through 2 compounds from ChEMBL document CHEMBL1142937, “Synthesis, affinity profile, and functional activity of muscarinic antagonists with a 1-methyl-2-(2,2-alkylaryl-1,3-oxathiolan-5-yl)pyrrolidine structure” (J Med Chem, 2007).

As usually defined, the Ki is the equilibrium dissociation constant of an inhibitor or competing ligand from its target. A high value points to lower affinity. The pKb is the negative decadic logarithm of the Kb, by convention in mol/L.

The target of assay [1] is Muscarinic acetylcholine receptor M3 (Cavia porcellus, UniProt Q8VH26). As to the kind of experiment: (§1) Antagonist activity at muscarinic receptor M3 assessed as contraction of guinea pig ileum. It counts as functional, tissue-based. As to conditions: read-out: pA2 (converted). The procedure, abridged: (§2)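 Isolated guinea pig tissue preparations (stimulated left atria, ileum, lung strips), run in vitro by a previously described protocol, with the ileum method slightly modified. Agonist dose–response curves were recorded before and after one or two antagonist concentrations. pKb = log(DR−1) − log[B], where DR is the ratio of agonist ED50 after/before antagonist. Some cases were expressed as pA2 from Schild plots constrained to slope −1.0.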
Muscarinic acetylcholine receptor M3 (Cavia porcellus, UniProt Q8VH26), sequence (Q8VH26 whole entry): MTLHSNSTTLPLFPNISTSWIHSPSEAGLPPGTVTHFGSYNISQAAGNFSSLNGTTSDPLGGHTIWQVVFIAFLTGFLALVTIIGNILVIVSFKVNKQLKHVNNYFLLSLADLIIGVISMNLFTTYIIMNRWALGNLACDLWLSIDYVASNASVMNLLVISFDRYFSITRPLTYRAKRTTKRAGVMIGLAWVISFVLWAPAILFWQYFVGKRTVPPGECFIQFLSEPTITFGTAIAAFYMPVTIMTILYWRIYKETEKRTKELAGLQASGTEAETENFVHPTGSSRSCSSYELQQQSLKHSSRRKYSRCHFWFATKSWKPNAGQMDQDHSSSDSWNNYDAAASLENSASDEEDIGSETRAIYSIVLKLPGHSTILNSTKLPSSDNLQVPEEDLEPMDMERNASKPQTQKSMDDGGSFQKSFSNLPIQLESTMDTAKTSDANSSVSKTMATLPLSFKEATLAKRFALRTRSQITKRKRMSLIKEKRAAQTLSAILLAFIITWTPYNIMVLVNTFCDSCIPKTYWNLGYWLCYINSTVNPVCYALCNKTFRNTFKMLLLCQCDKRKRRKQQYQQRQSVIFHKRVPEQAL

Assay [2] addresses T1, Muscarinic acetylcholine receptor M2 (Homo sapiens, UniProt P08172).
T1 sequence (P08172 whole entry): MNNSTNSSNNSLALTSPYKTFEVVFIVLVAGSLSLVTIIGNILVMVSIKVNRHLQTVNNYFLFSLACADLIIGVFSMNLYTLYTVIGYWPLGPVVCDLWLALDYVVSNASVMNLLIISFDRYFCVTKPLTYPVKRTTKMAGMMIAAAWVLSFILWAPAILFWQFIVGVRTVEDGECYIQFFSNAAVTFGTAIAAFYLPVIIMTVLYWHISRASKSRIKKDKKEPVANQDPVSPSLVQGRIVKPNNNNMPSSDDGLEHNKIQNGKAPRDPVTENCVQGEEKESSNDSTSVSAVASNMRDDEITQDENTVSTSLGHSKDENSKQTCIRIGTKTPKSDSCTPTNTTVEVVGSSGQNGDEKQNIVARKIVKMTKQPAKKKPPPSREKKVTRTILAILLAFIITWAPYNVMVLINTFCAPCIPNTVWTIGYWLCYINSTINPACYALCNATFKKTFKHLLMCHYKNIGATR
As to the kind of experiment: Binding affinity to human cloned muscarinic receptor M2 expressed in CHO cells. The class given is cell-based. The gist of the method:
(§3)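 Equilibrium radioligand binding on CHO cells expressing the cloned human muscarinic subtype. Affinity is reported as pKi.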

In assay [3] the target is Muscarinic acetylcholine receptor M3 (Homo sapiens, UniProt P20309). As to the kind of experiment: Binding affinity to human cloned muscarinic receptor M3 expressed in CHO cells. The class given is cell-based.
Muscarinic acetylcholine receptor M3 (Homo sapiens, UniProt P20309), sequence (P20309 whole entry): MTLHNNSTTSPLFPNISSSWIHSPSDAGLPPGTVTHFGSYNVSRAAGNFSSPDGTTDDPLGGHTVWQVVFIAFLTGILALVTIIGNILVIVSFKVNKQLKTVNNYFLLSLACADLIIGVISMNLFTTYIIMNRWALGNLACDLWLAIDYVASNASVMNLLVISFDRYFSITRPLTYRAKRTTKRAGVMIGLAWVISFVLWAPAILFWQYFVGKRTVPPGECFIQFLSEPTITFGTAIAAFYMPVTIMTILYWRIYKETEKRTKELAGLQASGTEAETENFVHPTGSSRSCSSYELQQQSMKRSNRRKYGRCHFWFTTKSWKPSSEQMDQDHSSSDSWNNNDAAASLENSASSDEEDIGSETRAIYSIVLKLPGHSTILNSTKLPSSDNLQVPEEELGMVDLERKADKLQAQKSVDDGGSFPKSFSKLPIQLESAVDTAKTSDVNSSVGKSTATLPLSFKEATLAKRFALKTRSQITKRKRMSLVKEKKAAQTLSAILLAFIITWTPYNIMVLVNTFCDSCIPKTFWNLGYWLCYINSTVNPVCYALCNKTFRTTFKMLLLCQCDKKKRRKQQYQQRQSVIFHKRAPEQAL
For assay [4], the target named is T2, Muscarinic acetylcholine receptor M4 (Homo sapiens, UniProt P08173).
T2 sequence (P08173 whole entry): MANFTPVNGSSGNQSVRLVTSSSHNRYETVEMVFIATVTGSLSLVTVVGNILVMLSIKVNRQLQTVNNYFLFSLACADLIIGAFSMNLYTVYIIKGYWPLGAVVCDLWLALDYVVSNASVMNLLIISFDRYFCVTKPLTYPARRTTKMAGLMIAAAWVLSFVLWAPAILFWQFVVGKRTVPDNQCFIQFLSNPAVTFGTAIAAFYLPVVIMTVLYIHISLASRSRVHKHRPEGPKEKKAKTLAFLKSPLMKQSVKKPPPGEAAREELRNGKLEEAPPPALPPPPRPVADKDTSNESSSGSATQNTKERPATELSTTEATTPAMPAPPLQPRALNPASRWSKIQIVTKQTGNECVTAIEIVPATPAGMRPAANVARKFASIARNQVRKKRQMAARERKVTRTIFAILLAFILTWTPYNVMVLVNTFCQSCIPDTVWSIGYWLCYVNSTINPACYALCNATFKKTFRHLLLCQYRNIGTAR
As to the kind of experiment: Binding affinity to human cloned muscarinic receptor M4 expressed in CHO cells. It counts as cell-based.

The target in assay [5] is T3, Muscarinic acetylcholine receptor M5 (Homo sapiens, UniProt P08912).
T3 sequence (P08912 whole entry): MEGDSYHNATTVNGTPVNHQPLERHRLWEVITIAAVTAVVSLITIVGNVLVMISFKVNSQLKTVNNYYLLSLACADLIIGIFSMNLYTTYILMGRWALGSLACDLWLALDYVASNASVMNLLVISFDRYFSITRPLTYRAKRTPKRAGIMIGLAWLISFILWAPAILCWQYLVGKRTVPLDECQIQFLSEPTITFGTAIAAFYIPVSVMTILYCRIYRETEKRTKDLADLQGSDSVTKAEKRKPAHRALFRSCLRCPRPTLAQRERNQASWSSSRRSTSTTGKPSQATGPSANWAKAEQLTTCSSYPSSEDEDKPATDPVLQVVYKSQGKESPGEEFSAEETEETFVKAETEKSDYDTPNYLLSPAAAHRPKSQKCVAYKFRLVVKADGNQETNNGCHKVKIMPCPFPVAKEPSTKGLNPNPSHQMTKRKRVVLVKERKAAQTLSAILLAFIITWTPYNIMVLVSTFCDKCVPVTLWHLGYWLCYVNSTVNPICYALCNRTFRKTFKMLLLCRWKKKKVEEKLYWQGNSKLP
As to the kind of experiment: Binding affinity to human cloned muscarinic receptor M5 expressed in CHO cells. It counts as cell-based. The gist of the method:
as §3

For assay [6], the target named is Muscarinic acetylcholine receptor M3 (Cavia porcellus) (UniProt Q8VH26). The description is as §1. It counts as functional, tissue-based. The settings on record: filed as antagonist. The gist of the method:
as §2

In assay [7] the target is T4, Muscarinic acetylcholine receptor M1 (Homo sapiens, UniProt P11229).
T4 sequence (P11229 whole entry): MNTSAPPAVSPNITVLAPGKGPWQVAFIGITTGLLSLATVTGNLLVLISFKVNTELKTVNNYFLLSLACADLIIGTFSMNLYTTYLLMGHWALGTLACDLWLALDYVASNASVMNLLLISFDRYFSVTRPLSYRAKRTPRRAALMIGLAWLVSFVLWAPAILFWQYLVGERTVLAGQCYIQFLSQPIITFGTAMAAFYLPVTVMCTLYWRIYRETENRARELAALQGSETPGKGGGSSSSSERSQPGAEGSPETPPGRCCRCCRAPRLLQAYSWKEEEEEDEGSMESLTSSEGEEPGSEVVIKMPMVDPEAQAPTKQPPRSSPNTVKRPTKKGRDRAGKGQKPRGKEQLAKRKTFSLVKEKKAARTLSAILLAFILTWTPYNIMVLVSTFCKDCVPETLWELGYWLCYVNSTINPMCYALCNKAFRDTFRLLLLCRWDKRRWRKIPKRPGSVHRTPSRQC
As to the kind of experiment: Binding affinity to human cloned muscarinic receptor M1 expressed in CHO cells. It counts as cell-based.

In assay [8] the test system is Muscarinic acetylcholine receptor M1, putative (Oryctolagus cuniculus). As to conditions: Vas deferens, filed as antagonist.
The test system of assay [9] is Muscarinic acetylcholine receptor M2 (Cavia porcellus). As to the kind of experiment: Antagonist activity at muscarinic receptor M2 assessed as contraction of electrically-stimulated guinea pig left atria. The settings on record: filed as antagonist.
Assay [10] deals with Muscarinic acetylcholine receptor M4, putative (Cavia porcellus). As to the kind of experiment: Antagonist activity at putative muscarinic receptor M4 assessed as contraction of electrically-stimulated guinea pig lung strips. As to conditions: filed as antagonist.

Muscarinic acetylcholine receptor M3 (Cavia porcellus), sequence (Q8VH26 1-587): as the sequence (Q8VH26 whole entry) above

For `C[N+]1(C)[C@@H]2C[C@@H](OC(=O)[C@H](CO)c3ccccc3)C[C@H]1[C@@H]1O[C@@H]12` [METHSCOPOLAMINE], in assay [1], the Kb was 0.617 nM (antagonist).

As to `C[N+]1(C)CCC[C@@H]1[C@@H]1CSC(c2ccccc2)(c2ccccc2)O1`, the Ki is given as 3.39 nM (antagonist) in assay [2]; 5.01 nM (antagonist) in [3]; 3.47 nM (antagonist) in assay [4]; 3.47 nM (antagonist) in assay [5]; 2.34 nM (antagonist) in [7]. Further, the pKb in assay [6] is 8.26; in [8], 8.49; in [9], 7.76; in [10], 6.52.
